Experimental data from ChEMBL document CHEMBL4689842, “EUbOPEN Chemogenomics Library wave 1” (2021).

System: HEK-293T
Experiment: Multiplex assay against HEK293T;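 as to Population Tubulin-Different-Phenotype (%): share of the cells with healthy nuclei that show this phenotype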
Assay type: toxicity, cell-based
Details: human
Procedure, shortened: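 Per cents of healthy-nucleus cells form the tubulin, mitochondrial-mass and membrane-permeability phenotype values. Live cells were stained at seeding with Hoechst33342, BioTracker Green Microtubule Cytoskeleton Dye, MitoTracker Red and Annexin V Alexa Fluor 680. After compound addition they were imaged on a CQ1 microscope at 37°C and 5% CO2, and CellPathfinder machine-learning gating split them into Hoechst high-intensity objects or normal cells, normal cells into healthy, pyknosed or fragmented nuclei, and pyknosed cells into mitotic or apoptotic.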

[1] = 12 h, 1 µM, compound concentration 1 uM, replicate 1
[2] = 12 h, 1 µM, compound concentration 1 uM, replicate 2
[3] = 12 h, 10 µM, compound concentration 10 uM, replicate 1
[4] = 12 h, 10 µM, compound concentration 10 uM, replicate 2
[5] = 24 h, 1 µM, compound concentration 1 uM, replicate 1
[6] = 24 h, 1 µM, compound concentration 1 uM, replicate 2
[7] = 24 h, 10 µM, compound concentration 10 uM, replicate 1
[8] = 24 h, 10 µM, compound concentration 10 uM, replicate 2

In the case of `CCCS(=O)(=O)Nc1ccc(F)c(C(=O)c2c[nH]c3ncc(Cl)cc23)c1F` [PLX-4720], the “Population Apoptotic (%)” value [1] is reported as 13%, the “Population Fragmented Nuclei (%)” value [1] is reported as 16% and the “Population Healthy Nuclei (%)” value [1] is reported as 62%. For the same molecule, the “Population Hoechst High Intensity Objects (%)” value [1] was 11%, the “Population Membrane Permeable-Phenotype (%)” value [1] was 6% and the “Population Mitochondria Different-Phenotype (%)” value [1] was 4%. For the same molecule, the “Population Mitotic Cells (%)” value [1] was 86%, the “Population Normal (%)” value [1] was 88% and the “Population Pyknosed Nuclei (%)” value [1] was 20%. For the same molecule, the “Population Tubulin-Different-Phenotype (%)” value [1] was 8%, the “Total Cell Count” value [1] was 675 and the “Population Apoptotic (%)” value [2] was 6%. For the same molecule, the “Population Fragmented Nuclei (%)” value [2] was 7%, the “Population Healthy Nuclei (%)” value [2] was 87% and the “Population Hoechst High Intensity Objects (%)” value [2] was 2%. For the same molecule, the “Population Membrane Permeable-Phenotype (%)” value [2] was 2%, the “Population Mitochondria Different-Phenotype (%)” value [2] was 10% and the “Population Mitotic Cells (%)” value [2] was 93%. For the same molecule, the “Population Normal (%)” value [2] was 97%, the “Population Pyknosed Nuclei (%)” value [2] was 5% and the “Population Tubulin-Different-Phenotype (%)” value [2] was 14%. For the same molecule, the “Total Cell Count” value [2] was 1750, the “Population Apoptotic (%)” value [3] was 21% and the “Population Fragmented Nuclei (%)” value [3] was 13%. The “Population Healthy Nuclei (%)” value [3] was 73%, the “Population Hoechst High Intensity Objects (%)” value [3] was 13% and the “Population Membrane Permeable-Phenotype (%)” value [3] was 3%. For the same molecule, the “Population Mitochondria Different-Phenotype (%)” value [3] was 2%, the “Population Mitotic Cells (%)” value [3] was 78% and the “Population Normal (%)” value [3] was 86%. The “Population Pyknosed Nuclei (%)” value [3] was 12%, the “Population Tubulin-Different-Phenotype (%)” value [3] was 1% and the “Total Cell Count” value [3] was 751. For the same molecule, the “Population Apoptotic (%)” value [4] was 11%, the “Population Fragmented Nuclei (%)” value [4] was 9% and the “Population Healthy Nuclei (%)” value [4] was 86%. The “Population Hoechst High Intensity Objects (%)” value [4] was 2%, the “Population Membrane Permeable-Phenotype (%)” value [4] was 0% and the “Population Mitochondria Different-Phenotype (%)” value [4] was 5%. For the same molecule, the “Population Mitotic Cells (%)” value [4] was 88%, the “Population Normal (%)” value [4] was 97% and the “Population Pyknosed Nuclei (%)” value [4] was 4%. The “Population Tubulin-Different-Phenotype (%)” value [4] was 2%, the “Total Cell Count” value [4] was 1952 and the “Population Apoptotic (%)” value [5] was 28%. The “Population Fragmented Nuclei (%)” value [5] was 13%, the “Population Healthy Nuclei (%)” value [5] was 78% and the “Population Hoechst High Intensity Objects (%)” value [5] was 7%. For the same molecule, the “Population Membrane Permeable-Phenotype (%)” value [5] was 7%, the “Population Mitotic Cells (%)” value [5] was 71% and the “Population Normal (%)” value [5] was 92%. The “Population Pyknosed Nuclei (%)” value [5] was 7%, the “Population Tubulin-Different-Phenotype (%)” value [5] was 9% and the “Total Cell Count” value [5] was 803. The “Population Apoptotic (%)” value [6] was 3%, the “Population Fragmented Nuclei (%)” value [6] was 20% and the “Population Healthy Nuclei (%)” value [6] was 77%. The “Population Hoechst High Intensity Objects (%)” value [6] was 5%, the “Population Membrane Permeable-Phenotype (%)” value [6] was 8% and the “Population Mitochondria Different-Phenotype (%)” value [6] was 3%. The “Population Mitotic Cells (%)” value [6] was 96%, the “Population Normal (%)” value [6] was 94% and the “Population Pyknosed Nuclei (%)” value [6] was 2%. The “Population Tubulin-Different-Phenotype (%)” value [6] was 24%, the “Total Cell Count” value [6] was 2555 and the “Population Apoptotic (%)” value [7] was 15%. The “Population Fragmented Nuclei (%)” value [7] was 14%, the “Population Healthy Nuclei (%)” value [7] was 78% and the “Population Hoechst High Intensity Objects (%)” value [7] was 6%. The “Population Membrane Permeable-Phenotype (%)” value [7] was 5%, the “Population Mitochondria Different-Phenotype (%)” value [7] was 2% and the “Population Mitotic Cells (%)” value [7] was 84%. For the same molecule, the “Population Normal (%)” value [7] was 93%, the “Population Pyknosed Nuclei (%)” value [7] was 6% and the “Population Tubulin-Different-Phenotype (%)” value [7] was 3%. The “Total Cell Count” value [7] was 975, the “Population Apoptotic (%)” value [8] was 3% and the “Population Fragmented Nuclei (%)” value [8] was 29%. For the same molecule, the “Population Healthy Nuclei (%)” value [8] was 68%, the “Population Hoechst High Intensity Objects (%)” value [8] was 3% and the “Population Membrane Permeable-Phenotype (%)” value [8] was 3%. For the same molecule, the “Population Mitochondria Different-Phenotype (%)” value [8] was 1%, the “Population Mitotic Cells (%)” value [8] was 96% and the “Population Normal (%)” value [8] was 96%. The “Population Pyknosed Nuclei (%)” value [8] was 1%, the “Population Tubulin-Different-Phenotype (%)” value [8] was 4% and the “Total Cell Count” value [8] was 3379.
